# Experimental data of several laboratories.
# Each line is one published result; the experiments were not run side by side. pKi: −log10 of the molar value.
# Target: D(3) dopamine receptor (DRD3, Homo sapiens, UniProt P35462)
# Method: radioligand
read-out,notes,pKi,SMILES
ligand displacement,cell membranes,6.52,C[C@@H]1Cc2ccccc2N1C(=O)NCCCCN(C)[C@@H]1Cc2cccc3[nH]c(=O)n(c23)C1
ligand displacement,,< 5.00,COc1ccc(CCC2=NCCN2CCc2ccccc2)cc1
cell-free assay,,5.72,CCOc1c(O)cc(Br)c2c1CN1CCc3cc(OCC(F)F)c(O)cc3[C@@H]1C2
cell-free assay,,5.51,CCCCN1CCC(COC(=O)c2ccc(N)c(OCF)c2)CC1
ligand displacement,,6.68,COc1ccc2c(c1)C(=O)N(CCN1CCN(c3ccccc3OC)CC1)C2
cell-free assay,,< 5.00,CCN(CC)c1ccc(C2Nc3ccc(C(=O)c4ccccc4)cc3NC3=C2C(=O)CC(C)(C)C3)cc1 (stereo not drawn)
ligand displacement,cell membranes,7.26,CN(C[C@@H]1C[C@H]1CCNC(=O)c1cc2ccccc2[nH]1)[C@@H]1Cc2cccc3[nH]c(=O)n(c23)C1
ligand displacement,,< 5.00,Oc1cccc(CCC2=NCCN2CCc2ccccc2)c1
cell-free assay,,9.40,COc1ccccc1N1CCN(CCCCNC(=O)c2cc3cc(OCCF)ccc3[nH]2)CC1
ligand displacement,,9.00,O=C1c2ccccc2CCN1CCCCN1CCN(c2cccc(Cl)c2Cl)CC1
ligand displacement,cell membranes,6.56,CC1Cc2ccccc2N1C(=O)NCCCCN(C)[C@H]1CNc2ccccc2C1 (stereo partly drawn)
ligand displacement,,6.08,Oc1ccc(CCC2=NCCN2CCc2ccccc2)cc1
